In the library only some 1.7% were active in any assay of this set; here they are far more common.
SUMO1-SIM PPI – SUMO1-SIM interaction modulation; P63165; SUMO1 binding to a labelled peptide, TR-FRET, 1 h; inhibition, % at 20 µM; 360,000 compounds, 0.33% hits; AID 602429; in the data active = inhibition above about 37%
LMPTP block – blocks human LMPTP phosphatase; P24666; recombinant LMPTP-A, OMFP fluorogenic substrate, fluorescence intensity; inhibition, % at 20 µM; 360,000 compounds, 0.22% hits; AID 651560;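 active = compounds that cut the enzyme signal by at least half of the control window in the single-dose screen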;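 note: plate controls were DMSO wells with enzyme plus substrate for no effect and substrate without enzyme for full effect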
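Test system – LMPTP-A enzyme · Amount – LMPTP-A at 0.625 nM final in the reaction · Buffer or medium – Bis-Tris pH 6.0, DTT, detergent · Reagent – OMFP 400 µM · Doses – single 20 µM dose · Schedule – reaction 50 min, room temperature, dark · Detection – fluorescence intensity of OMFP turnover product · Evaluation – percent inhibition versus substrate-only and uninhibited controls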
Scp1 inh – inhibitors of human Scp-1 phosphatase; Q9GZU7; Recombinant Scp1, phosphopeptide, malachite green phosphate absorbance; inhibition, % at 20 µM; 340,000 compounds, 0.88% hits;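 active = inhibition above about 50% at 20 µM, limit read from the data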;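 note: plate controls were DMSO wells with enzyme for no effect and wells lacking enzyme for full effect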
Target sequence (Q9GZU7 76-261 limits assumed): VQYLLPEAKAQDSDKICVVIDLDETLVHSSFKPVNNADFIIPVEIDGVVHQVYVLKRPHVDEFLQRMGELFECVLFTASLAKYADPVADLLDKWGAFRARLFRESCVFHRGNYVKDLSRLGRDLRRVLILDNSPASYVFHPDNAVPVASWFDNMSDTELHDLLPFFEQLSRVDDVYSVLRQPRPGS
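Assay system: SCP-1 catalytic fragment, aa 76-261 | Buffer or medium: Tris acetate buffer pH 5.5 with MgCl2 and Tween-20 | Compound: One concentration, 20 µM, with 1.0% DMSO | Also added: Phospho 17-mer peptide substrate | Signal: Absorbance at 630 nm | Incubation: 45 min enzyme reaction at room temperature | Measure: % inhibition of SCP-1 phosphate liberation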
DNMT1 inh – inhibitors of human DNMT1; P26358; AID 588458; 360,000 compounds, 0.83% hits; DNMT1 molecular beacon, Hinp1I cleavage, fluorescence; inhibition (reported as % activation of signal), % at 10 µM; in the data active = inhibition above about 50%
STEP block – inhibitors of human striatal-enriched phosphatase STEP. recombinant STEP, OMFP fluorogenic substrate, fluorescence. inhibition, % at 20 µM. 360,000 compounds, 0.25% hits. AID 588621;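 active = inhibition at 20 µM, scaled per plate between control wells, above about 37%, limit read from the data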;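 note: 0% = DMSO with enzyme and substrate and 100% = substrate only without enzyme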
Target sequence (P54829 whole entry, looked up): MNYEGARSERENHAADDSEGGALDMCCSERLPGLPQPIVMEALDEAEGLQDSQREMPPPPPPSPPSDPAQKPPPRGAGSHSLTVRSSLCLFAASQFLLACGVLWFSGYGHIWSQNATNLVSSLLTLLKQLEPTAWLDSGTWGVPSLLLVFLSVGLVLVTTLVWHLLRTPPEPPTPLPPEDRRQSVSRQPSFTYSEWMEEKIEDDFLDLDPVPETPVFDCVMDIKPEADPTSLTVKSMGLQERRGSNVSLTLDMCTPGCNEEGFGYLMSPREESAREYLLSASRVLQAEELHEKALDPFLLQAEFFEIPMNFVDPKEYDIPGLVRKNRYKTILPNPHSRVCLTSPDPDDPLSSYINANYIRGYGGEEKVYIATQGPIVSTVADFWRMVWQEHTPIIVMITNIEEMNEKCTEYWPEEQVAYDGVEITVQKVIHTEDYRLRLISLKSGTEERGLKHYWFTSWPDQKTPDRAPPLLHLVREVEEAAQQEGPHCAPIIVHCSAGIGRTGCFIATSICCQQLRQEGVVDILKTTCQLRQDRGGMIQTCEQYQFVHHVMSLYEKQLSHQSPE
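System: STEP (striatal-enriched tyrosine phosphatase) enzyme, cell-free; medium: Bis-Tris pH 6.0 buffer with DTT, detergent; dosing: 20 µM, 1% DMSO; times: reaction 20 min, ambient temperature; detection: fluorescence, 480/540 nm; read-out basis: normalized % inhibition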
Scp1 confirm – Scp-1 (human) inhibition, single-dose confirmed | 2,500 compounds, 61% hits | recombinant SCP-1 catalytic domain, phosphate release, malachite green absorbance | shares compounds with Scp1 inh | inhibition, % at 20 µM;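 note: plate controls were DMSO with enzyme for no effect and buffer wells lacking enzyme for full effect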
Scp-1 MG ctr – counter-screen for Scp-1 inhibitors: colorimetric interference; shares compounds with Scp1 inh; Colorimetric interference counterscreen, malachite green absorbance 630 nm; apparent inhibition (interference), % at 20 µM; 2,500 tested, under 10 active; AID 540313;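 note: compounds added after enzyme reaction finished so only phosphate colour detection is probed; plate controls were DMSO wells with completed Scp-1 reaction for no effect and substrate wells lacking enzyme for full effect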
Scp1 DSF – binds human Scp-1, shifting its melting temperature; shares compounds with Scp1 inh; Recombinant SCP1, Sypro Orange thermal shift Tm; thermal shift relative to vanadate control, % at 40 µM; 1,500 compounds, 25% hits; AID 540329;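 active = substances whose mean melting-temperature shift, as a percentage of the reference inhibitor's shift, reaches about 5.3%, limit read from the data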;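 note: 0% = Tm of DMSO wells and 100% = Tm with sodium orthovanadate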
Beacon interf DR – beacon fluorescence artifact, dose response counter-screen. shares compounds with DNMT1 inh. molecular beacon fluorescence, spectral interference counter-screen. IC50, µM. 200 tested, under 10 active. AID 602382; call rule not given here
DNMT1 inh conf – DNMT1 inhibition confirmation, single concentration | shares compounds with DNMT1 inh | DNMT1 molecular beacon HinP1I cleavage, fluorescence | inhibition, % at 10 µM | 2,300 compounds, 8% hits | AID 602385;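 active = average inhibition of at least 30% in the single-concentration confirmation test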
Beacon interf – shows spectral interference in the DNMT1 beacon assay | activation (fluorescence interference), % at 10 µM | DNMT1 molecular beacon spectral interference counterscreen, fluorescence 485/520 | 2,300 compounds, 1% hits | AID 602387 | shares compounds with DNMT1 inh;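 active = activation of at least 30% at 10 µM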;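 note: DNMT1 catalytic domain with a HinP1I cleavage step and a FAM/dabcyl DNA beacon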
* marks the source's active call; other numbers are inactive results; nt = no result shown.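 Rule for the calls, unless noted: active = inhibition of at least 30% at 20 µM; inactive = the rest.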

SMILES | SUMO1-SIM PPI | LMPTP block | Scp1 inh | DNMT1 inh | STEP block | Scp1 confirm | Scp-1 MG ctr | Scp1 DSF | DNMT1 inh conf | Beacon interf | others
O=C(Nc1cccc(Cl)c1)Nc1nnc(-c2ccncc2)s1 | 7 | 40 | -7 | 30 | 8 | nt | nt | nt | nt | nt
Cn1c(N)nc(N)c(NC=O)c1=O | 5 | 0 | nt | -2 | 0 | nt | nt | nt | nt | nt
O=C(CSc1ncnc2c1cnn2-c1cccc(Cl)c1)NCC1CCCO1 (stereo unspecified) | 1 | -1 | -2 | -3 | 3 | nt | nt | nt | nt | nt
CC(C)[C@H](NC(=O)c1ccco1)C(=O)OCc1cc(=O)n2c(n1)sc1ccccc12 | 11 | 21 | 83* | 84* | 0 | 59* | -14 | 2 | 17 | -1
Cc1nn(CCOc2cccc(Br)c2)c(C)c1[N+](=O)[O-] | -2 | -2 | -4 | 0 | -3 | nt | nt | nt | nt | nt
CC(=O)N(CCC(Cc1ccccc1)c1ccco1)Cc1ccco1 (stereo unspecified) | 3 | 1 | 0 | -9 | 1 | nt | nt | nt | nt | nt
Cc1ccc(CSc2nnc(SCC(=O)N/N=C/C=C/c3ccccc3[N+](=O)[O-])s2)cc1 | -4 | 1 | -5 | -1 | 4 | nt | nt | nt | nt | nt
O=C(O)c1cccc(-n2cccc2/C=N/O)c1 | -1 | 5 | 77* | 105* | 11 | 65* | -8 | -13 | 3 | 1
Cc1ccc(C(=O)OCC(=O)c2ccc(CC(=O)N3CCOCC3)s2)c(C)c1 | -3 | 10 | 72* | 55* | 6 | 78* | -5 | 6.7* | 9 | 2
O=C(O)c1ccc(COc2c(F)c(F)c(F)c(F)c2F)o1 | 0 | -1 | 57* | 56* | 8 | 48* | -18 | 4 | -1 | 0
O=C(CSc1nccc(=O)[nH]1)N1N=C2/C(=C/c3ccco3)CCCC2C1c1ccco1 (stereo unspecified) | 12 | 6 | 60* | 76* | 1 | 65* | -13 | -7 | 10 | 3
NC(=O)C(CC(=O)O)NC(=O)[C@@H]1CCOc2c(I)cc([N+](=O)[O-])cc2C(=O)N[C@@H](CCC(=O)O)C(=O)N[C@@H](CO)C(=O)N1 (stereo partly specified) | nt | nt | 29 | nt | nt | nt | nt | nt | nt | nt
CN(CCC#N)C(=O)COC(=O)c1c2c(nc3ccccc13)/C(=C\c1ccco1)CC2 | 57* | 67* | 84* | 77* | 37 | 53* | -11 | 10* | 8 | 6
CCOc1ccccc1C(=O)OCC(=O)NCCNC(=O)COC(=O)c1ccccc1OCC | 0 | 0 | 5 | -2 | 0 | nt | nt | nt | nt | nt
O=C(O)C(C(=O)/C=C/c1ccco1)=C1SCCS1 | 25 | 10 | 55* | 96* | 10 | 63* | -2 | 3 | 4 | 0
C=C(C)C(=O)Nc1cccc(C2=NOC3(C2)C[C@@H](C(N)=O)N(C(=O)c2cc([N+](=O)[O-])cc([N+](=O)[O-])c2)C3)c1 (stereo partly specified) | 46* | -2 | 61* | 87* | 4 | 49* | -16 | -1 | 11 | -1
O=C(Nc1ccc(S(=O)(=O)Nc2nccs2)cc1)c1nn(-c2ccc(F)cc2)ccc1=O | 5 | 56* | 93* | 59* | 7 | 59* | -22 | 4 | 10 | -4
Cn1c(SCC(=O)NCc2ccco2)nnc1-c1ccccc1 | 4 | 0 | -3 | 1 | 1 | nt | nt | nt | nt | nt
COc1ccc(C(=O)Nc2cc3c(oc2=O)CCCC3=O)cc1 | -13 | 1 | 57* | 68* | 1 | 44* | -6 | -2 | 2 | 1
CCc1cc2c(SCC(=O)N3CCN(C(=O)c4cccs4)CC3)ncnc2s1 | 2 | 3 | nt | 6 | -2 | nt | nt | nt | nt | nt
CCCC(C)NC(=O)c1c2c(nc3ccccc13)CCC2 (stereo unspecified) | 12 | -1 | 21 | 29 | 0 | nt | nt | nt | nt | nt
O=C(OCc1cc(=O)n2c(n1)sc1ccccc12)c1ccc(O)cc1O | 4 | 13 | 78* | 70* | 3 | 60* | -12 | 0 | 6 | -7
O=C(/C=C/c1ccc(Cl)c([N+](=O)[O-])c1)Nc1ccc(N2CCCC2)cc1 | -2 | 11 | 88* | 88* | 8 | 77* | -14 | 6.0* | 2 | -1
Cc1oc(-c2ccc(F)cc2)cc1-c1nn2c(-c3ccoc3C)nnc2s1 | 41* | 19 | 75* | 106* | 5 | 41* | -21 | 1 | 7 | -2
COCCCN(C(=O)c1cc2c(s1)CCC2)c1c(N)n(Cc2ccccc2)c(=O)[nH]c1=O | -1 | 3 | 7 | 10 | -2 | nt | nt | nt | nt | nt
SMILES | SUMO1-SIM PPI | LMPTP block | Scp1 inh | DNMT1 inh | STEP block | Scp1 confirm | Scp-1 MG ctr | Scp1 DSF | DNMT1 inh conf | Beacon interf | others
Cc1ccc([N+](=O)[O-])cc1NC(=O)Cc1cccs1 | -12 | 26 | 67* | 81* | 0 | 60* | -22 | 5.9* | 8 | 2
Cc1ccc(C=C2C(=O)c3ccccc3C2=O)o1 | -13 | 2 | 55* | 70* | 2 | 59* | -17 | 6.2* | 3 | 2
Cc1ccc(-c2nn(C)c(=O)c3ccccc23)cc1S(=O)(=O)NCCN1CCOCC1 | 1 | 0 | 15 | 7 | 1 | nt | nt | nt | nt | nt
Cc1cccc2c(=O)n(C(=O)c3ccccc3)c(N)nc12 | 2 | 0 | nt | -6 | 1 | nt | nt | nt | nt | nt
O=C(N/N=C/c1ccc([N+](=O)[O-])o1)c1cn2ccc3ccccc3c2n1 | 29 | 7 | 80* | 55* | -1 | -11 | -16 | nt | 3 | -2
CCOC(=O)C1=C(C)NC(=O)NC1c1c(OCC(=O)N2CCCCC2)ccc2ccccc12 (stereo unspecified) | -4 | 0 | -5 | 5 | 2 | -8 | -9 | nt | nt | nt
COc1ccc(Br)cc1C(=O)NC(=S)Nc1c(C)n(C)n(-c2ccccc2)c1=O | 1 | -1 | 0 | 0 | 1 | nt | nt | nt | nt | nt
COc1ccc(NC(=O)CCCN2C(=O)/C(=C\c3ccco3)SC2=S)cc1 | -9 | 0 | -5 | -22 | 1 | nt | nt | nt | nt | nt
O=C(CSc1ccsc1[N+](=O)[O-])Nc1cccc(F)c1 | -4 | 25 | 75* | 96* | 3 | 59* | -23 | 9.1* | 10 | 0

Source: PubChem BioAssay (Sanford-Burnham Center for Chemical Genomics)
